The values that follow come from ChEMBL document CHEMBL3046282, “Synthesis, insecticidal activity, crystal structure, and molecular docking studies of nitenpyram analogues with an ω-hydroxyalkyl ester arm anchored on the tetrahydropyrimidine ring” (2012).

Structures are written as SMILES. Values after ≈ are worked out from the molar mass of the structure shown. Active and inactive are the calls of the source. The rule behind the calls is not given here.

The subject of assay [1] is Myzus persicae. Put plainly: Insecticidal activity against Myzus persicae (green peach aphid) assessed as mortality at 25 degC after 72 hr at 20 mg/L. The assay is classed as functional.
Assay [2] relates to Myzus persicae. Put plainly: Insecticidal activity against Myzus persicae (green peach aphid) assessed as mortality at 25 degC after 72 hr at 100 mg/L. The assay is classed as functional.
The subject of assay [3] is Nilaparvata lugens. Put plainly: Insecticidal activity against Nilaparvata lugens (brown planthopper) assessed as mortality at 25 degC after 72 hr at 20 mg/L. In kind it is functional. Put shortly:
(§1)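 Standard spray test with slight modification. Compounds dissolved in DMF, then serially diluted with water containing Triton X-80 (0.1 mg/L). Groups of 12 insects in glass Petri dishes sprayed with a Potter sprayer, air-dried, then held under normal rearing conditions (25±1 °C, […], 12 h light). Scored at 72 h on a 0–100 scale against a negative control, using kill count and size of live insects. Three replicates.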

Assay [4] deals with Nilaparvata lugens. Kind of assay: Insecticidal activity against Nilaparvata lugens (brown planthopper) assessed as mortality at 25 degC after 72 hr at 100 mg/L. The assay is classed as functional. In outline: as §1
In assay [5] the test system is Nilaparvata lugens. Put plainly: Insecticidal activity against Nilaparvata lugens (brown planthopper) assessed as mortality at 25 degC after 72 hr at 4 mg/L. The assay is classed as functional. In outline:
as §1

Assay [6] has as its system Myzus persicae. Put plainly: Insecticidal activity against Myzus persicae (green peach aphid) assessed as mortality at 25 degC after 72 hr at 4 mg/L. In kind it is functional.
In assay [7] the test system is Myzus persicae. Put plainly: Insecticidal activity against Myzus persicae (green peach aphid) assessed as mortality at 25 degC after 72 hr. In kind it is functional.
Assay [8] is described as follows: Binding affinity to nicotinic acetylcholine receptor assessed as hydrogen bonding.
Assay [9] relates to Nilaparvata lugens. Put plainly: Insecticidal activity against Nilaparvata lugens (brown planthopper) assessed as mortality at 25 degC after 72 hr. In kind it is functional.

`CCN(Cc1ccc(Cl)nc1)C1=C([N+](=O)[O-])CN(CCCC(=O)OCCCCCO)CN1C`: the mortality at 20 µg/mL with Myzus persicae [1] worked out at 25%; in the assay on Nilaparvata lugens [3], 15%. For the same molecule, the results for the mortality at 100 µg/mL with Myzus persicae [2] and with Nilaparvata lugens [4] were 95% and 98%, respectively.
As for `CCN(Cc1ccc(Cl)nc1)C1=C([N+](=O)[O-])CN(CC(=O)OCCCO)CN1C`, the results for the mortality at 20 µg/mL in the assay on Myzus persicae [1] and in the assay on Nilaparvata lugens [3] were 50% and 45%, respectively. In addition, the mortality at 100 µg/mL in the assay with Myzus persicae [2] and in the assay on Nilaparvata lugens [4] was 100% throughout.
`CCCOC(=O)CCN1CC([N+](=O)[O-])=C(N(CC)Cc2ccc(Cl)nc2)N(C)C1`: the mortality at 4 µg/mL in the assay on Nilaparvata lugens [5] was determined as 75%. Besides, in the assay on Nilaparvata lugens [3], the mortality at 20 µg/mL was 100%. In addition, the mortality at 100 µg/mL in the assay with Nilaparvata lugens [4] amounted to 100%.
As to `CCN(Cc1ccc(Cl)nc1)C1=C([N+](=O)[O-])CN(C(C(=O)OCCO)c2ccc(Cl)cc2)CN1C` (centres undefined), the mortality at 20 µg/mL with Myzus persicae [1] and with Nilaparvata lugens [3] was 25% throughout. Further, the mortality at 100 µg/mL in the assay on Myzus persicae [2] and in the assay with Nilaparvata lugens [4] was 95% each time.
On to `CCC(C)C(C(=O)OCCO)N1CC([N+](=O)[O-])=C(N(CC)Cc2ccc(Cl)nc2)N(C)C1` (single isomer, unassigned; (+)), for which the mortality at 4 µg/mL in the assay on Myzus persicae [6] is 30%; in the assay with Nilaparvata lugens [5] it was 35%. Also, the mortality at 20 µg/mL in the assay with Myzus persicae [1] and in the assay on Nilaparvata lugens [3] was 95% in each case. In addition, the mortality at 100 µg/mL in the assay with Myzus persicae [2] and with Nilaparvata lugens [4] was 100% each time.
As to `CCN(Cc1ccc(Cl)nc1)/C(=C/[N+](=O)[O-])NC` [NITENPYRAM], the LC100 in the assay on Myzus persicae [7] was 0.129 mg/L. In addition, the mortality at 4 µg/mL in the assay with Myzus persicae [6] and in the assay on Nilaparvata lugens [5] was 100% each time. For the same molecule, the mortality at 20 µg/mL with Myzus persicae [1] and in the assay with Nilaparvata lugens [3] was 100% in each case. In addition, the mortality at 100 µg/mL in the assay with Myzus persicae [2] and in the assay with Nilaparvata lugens [4] was 100% in each case.
On to `CCN(Cc1ccc(Cl)nc1)C1=C([N+](=O)[O-])CN(CCC(=O)OCCCCO)CN1C`, for which the results for the mortality at 20 µg/mL in the assay on Myzus persicae [1] and in the assay on Nilaparvata lugens [3] were 83% and 80%, respectively. Besides, the mortality at 100 µg/mL in the assay on Myzus persicae [2] and in the assay with Nilaparvata lugens [4] was 100% throughout.
For the molecule `CCN(Cc1ccc(Cl)nc1)C1=C([N+](=O)[O-])CN(CCCC(=O)OCCCCCCO)CN1C`, the mortality at 20 µg/mL in the assay with Myzus persicae [1] and with Nilaparvata lugens [3] was 10% throughout. Moreover, the mortality at 100 µg/mL with Myzus persicae [2] is 88%; in the assay on Nilaparvata lugens [4], 90%.
With `CCN(Cc1ccc(Cl)nc1)C1=C([N+](=O)[O-])CN(CCCC(=O)OCCO)CN1C`, the mortality at 4 µg/mL with Myzus persicae [6] was 10%. Also, the mortality at 20 µg/mL amounted to 100% in the assay with Myzus persicae [1] and 90% in the assay with Nilaparvata lugens [3]. The mortality at 100 µg/mL in the assay with Myzus persicae [2] and in the assay on Nilaparvata lugens [4] was 100% each time.
With `CCN(Cc1ccc(Cl)nc1)C1=C([N+](=O)[O-])CN(CCC(=O)OCCO)CN1C`, the outcome in assay [8] was Active. For the same molecule, in the assay with Nilaparvata lugens [9], the LC50 was determined as 0.154 µg/mL (≈ 0.36 µM). The mortality at 4 µg/mL with Myzus persicae [6] and in the assay on Nilaparvata lugens [5] was 100% in each case. The mortality at 20 µg/mL in the assay on Myzus persicae [1] and in the assay with Nilaparvata lugens [3] was 100% in each case. The mortality at 100 µg/mL in the assay with Myzus persicae [2] and in the assay with Nilaparvata lugens [4] was 100% each time.
`CCN(Cc1ccc(Cl)nc1)C1=C([N+](=O)[O-])CN(CCC(=O)OCCCCCO)CN1C`: the mortality at 20 µg/mL with Myzus persicae [1] amounted to 50%; with Nilaparvata lugens [3], 40%. The mortality at 100 µg/mL with Myzus persicae [2] stood at 98%; in the assay on Nilaparvata lugens [4], 100%.
The matching figures for `CCN(Cc1ccc(Cl)nc1)C1=C([N+](=O)[O-])CN(C(Cc2ccccc2)C(=O)OCCO)CN1C` (centres undefined): 15%, 20%, 90% and 80%.
The corresponding values for `CCN(Cc1ccc(Cl)nc1)C1=C([N+](=O)[O-])CN(CC(=O)OCCO)CN1C` are 58%, 50%, 100% and 100%.
The corresponding values for `CCN(Cc1ccc(Cl)nc1)C1=C([N+](=O)[O-])CN(C(C(=O)OCCO)C(C)C)CN1C` (centres undefined) are 58%, 65%, 100% and 95%.
Take `CCN(Cc1ccc(Cl)nc1)C1=C([N+](=O)[O-])CN(CCCC(=O)OCCCCO)CN1C`: the mortality at 20 µg/mL in the assay with Myzus persicae [1] worked out at 70%; in the assay on Nilaparvata lugens [3], 78%. Moreover, the mortality at 100 µg/mL in the assay on Myzus persicae [2] came out at 95%; in the assay on Nilaparvata lugens [4] it was 100%.
The matching figures for `CCN(Cc1ccc(Cl)nc1)C1=C([N+](=O)[O-])CN(C(Cc2ccc(O)cc2)C(=O)OCCO)CN1C` (single isomer, unassigned; (+)): 10%, 15%, 85% and 80%.
Consider `CCN(Cc1ccc(Cl)nc1)C1=C([N+](=O)[O-])CN(CCC(=O)OCCCO)CN1C`, for which the figures for the mortality at 4 µg/mL with Myzus persicae [6] and with Nilaparvata lugens [5] were 55% and 70%, respectively. Besides, the mortality at 20 µg/mL in the assay on Myzus persicae [1] is 100%; with Nilaparvata lugens [3], 98%. For the same molecule, the mortality at 100 µg/mL in the assay on Myzus persicae [2] and in the assay on Nilaparvata lugens [4] was 100% each time.
On to `CCN(Cc1ccc(Cl)nc1)C1=C([N+](=O)[O-])CN(C(CC(C)C)C(=O)OCCO)CN1C` (centres undefined), for which, in [8], the outcome was Active. In addition, the LC50 came out at 0.17 µg/mL (≈ 0.362 µM) in the assay on Myzus persicae [7] (Myzus persicae, 72 h) and 0.17 µg/mL (≈ 0.362 µM) with Nilaparvata lugens [9]. Also, the mortality at 4 µg/mL in the assay with Myzus persicae [6] worked out at 100%; in the assay on Nilaparvata lugens [5] it was 95%. Besides, the mortality at 20 µg/mL with Myzus persicae [1] and in the assay with Nilaparvata lugens [3] was 100% throughout. The mortality at 100 µg/mL in the assay with Myzus persicae [2] and with Nilaparvata lugens [4] was 100% in each case.
For `CCN(Cc1ccc(Cl)nc1)C1=C([N+](=O)[O-])CN(CC(=O)OCCCCCO)CN1C`, the mortality at 20 µg/mL amounted to 25% in the assay with Myzus persicae [1] and 23% in the assay on Nilaparvata lugens [3]. The values for the mortality at 100 µg/mL in the assay on Myzus persicae [2] and with Nilaparvata lugens [4] were 100% and 90%, respectively.
The matching figures for `CCN(Cc1ccc(Cl)nc1)C1=C([N+](=O)[O-])CN(CCC(=O)OCCCCCCO)CN1C`: 33%, 25%, 95% and 90%.
The matching figures for `CCN(Cc1ccc(Cl)nc1)C1=C([N+](=O)[O-])CN(CC(=O)OCCCCCCO)CN1C`: 10%, 15%, 95% and 90%.
`CCN(Cc1ccc(Cl)nc1)C1=C([N+](=O)[O-])CN(CCCC(=O)OCCCO)CN1C`: the mortality at 20 µg/mL in the assay with Myzus persicae [1] came to 92%; in the assay with Nilaparvata lugens [3] it was 80%. The mortality at 100 µg/mL in the assay on Myzus persicae [2] and with Nilaparvata lugens [4] was 100% each time.
Consider `CCN(Cc1ccc(Cl)nc1)C1=C([N+](=O)[O-])CN(C(CC(C)C)C(=O)OC)CN1C` (centres undefined), for which the LC50 in the assay with Nilaparvata lugens [9] was found to be 0.216 µg/mL (≈ 0.491 µM). The mortality at 4 µg/mL in the assay with Nilaparvata lugens [5] was 50%. In the assay on Nilaparvata lugens [3], the mortality at 20 µg/mL was 100%. Also, the mortality at 100 µg/mL in the assay on Nilaparvata lugens [4] is 100%.
As to `CCN(Cc1ccc(Cl)nc1)C1=C([N+](=O)[O-])CN(C(C)C(=O)OCCO)CN1C` (single isomer, unassigned; (+)), the figures for the mortality at 20 µg/mL in the assay with Myzus persicae [1] and with Nilaparvata lugens [3] were 40% and 45%, respectively. In addition, the mortality at 100 µg/mL with Myzus persicae [2] came to 100%; in the assay on Nilaparvata lugens [4], 95%.
For `CCN(Cc1ccc(Cl)nc1)C1=C([N+](=O)[O-])CN(CCC(=O)OC(C)C)CN1C`, in the assay with Nilaparvata lugens [5], the mortality at 4 µg/mL came out at 70%. The mortality at 20 µg/mL in the assay on Nilaparvata lugens [3] was 100%. Besides, in the assay with Nilaparvata lugens [4], the mortality at 100 µg/mL turned out to be 100%.
With `CCN(Cc1ccc(Cl)nc1)C1=C([N+](=O)[O-])CN(CC(=O)OCCCCO)CN1C`, the mortality at 20 µg/mL was 33% in the assay with Myzus persicae [1] and 30% in the assay on Nilaparvata lugens [3]. Moreover, the mortality at 100 µg/mL in the assay on Myzus persicae [2] turned out to be 100%; in the assay with Nilaparvata lugens [4], 95%.

What is called mortality is the percentage killed. Usually LC50 stands for the concentration that kills 50% of the test population.
